The test system of assay [1] is Rattus norvegicus. Put plainly: Stimulation of levator ani muscle weight in castrated immature Sprague-Dawley rat at 2 mg/day, po after 5 days. The assay is classed as functional. The gist of the method: (§1)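 Immature (~50 g) castrated male Sprague Dawley rats dosed once daily for 5 days. Test article given p.o. at 2 mg/day in 20% cyclodextrin; testosterone propionate reference given at 1 mg/day s.c. in sesame oil. Ventral prostate and levator ani wet weights taken on day 6, adjusted to body weight. % stimulation uses vehicle = 0% and testosterone = 100%. n = 3/group.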

In assay [2] the test system is Rattus norvegicus. Put plainly: Stimulation of prostate weight in castrated immature Sprague-Dawley rat at 2 mg/day, po after 5 days. The assay is classed as functional, Prostate gland. The gist of the method:
as §1

Structures are written as SMILES. Some results are limits rather than exact numbers.

Drawing on ChEMBL document CHEMBL1148714, “Design, synthesis, and in vivo SAR of a novel series of pyrazolines as potent selective androgen receptor modulators” (2007), this text covers Activity for 25 molecules.

As for `CC(=O)Nc1ccc(CC2=NNC(C)(C(=O)Nc3ccc(C#N)c(C(F)(F)F)c3)C2)cc1` (stereo not given), the Activity in the assay on Rattus norvegicus [1] stood at 51%; with Rattus norvegicus [2], 24%.

For the molecule `CN1N=C(C(F)(F)F)CC1(C)C(=O)Nc1ccc(C#N)c(C(F)(F)F)c1` (stereo not given), the Activity with Rattus norvegicus [1] is on record as 44%; with Rattus norvegicus [2], <10%.

For `CC1(C(=O)Nc2ccc(Cl)c(C(F)(F)F)c2)CC(C(F)(F)F)=NN1` (stereo not given), the Activity with Rattus norvegicus [1] is 15%; in the assay with Rattus norvegicus [2] it was <10%.

In the case of `CCOC(=O)C1=NNC(C)(C(=O)Nc2ccc([N+](=O)[O-])c(C(F)(F)F)c2)C1` (stereo not given), the Activity in the assay with Rattus norvegicus [1] and with Rattus norvegicus [2] was <10% in each case.

As to `CC(=O)Nc1ccc(C2=NNC(C)(C(=O)Nc3ccc(Cl)c(C(F)(F)F)c3)C2)cc1` (stereo not given), the Activity in the assay with Rattus norvegicus [1] is listed as 17%; in the assay with Rattus norvegicus [2] it was <10%.

In the case of `CCCC1=NNC(C)(C(=O)Nc2ccc(C#N)c(C(F)(F)F)c2)C1` (stereo not given), the Activity with Rattus norvegicus [1] and in the assay with Rattus norvegicus [2] was <10% throughout.

Turning to `CCSc1cc(C#N)c(C(F)(F)F)cc1NC(=O)C1(C)CC(C(F)(F)F)=NN1` (stereo not given), the Activity with Rattus norvegicus [1] is recorded as 42%; with Rattus norvegicus [2] it was <10%.

Turning to `CC1(C(=O)Nc2ccc(C#N)c(C(F)(F)F)c2)CC=NN1` (stereo not given), the Activity in the assay on Rattus norvegicus [1] and in the assay with Rattus norvegicus [2] was <10% throughout.

As for `CO/C(=N\c1ccc(C#N)c(C(F)(F)F)c1)C1(C)CC(C(F)(F)F)=NN1` (stereo not given), the Activity in the assay on Rattus norvegicus [1] is recorded as 86%; in the assay on Rattus norvegicus [2], 30%.

With `CCCC1(C(=O)Nc2ccc(C#N)c(C(F)(F)F)c2)CC(C(F)(F)F)=NN1` (stereo not given), the Activity with Rattus norvegicus [1] is on record as 18%; with Rattus norvegicus [2] it was <10%.

Take `CC(C)C1=NNC(C)(C(=O)Nc2ccc(C#N)c(C(F)(F)F)c2)C1` (stereo not given): the Activity in the assay with Rattus norvegicus [1] and in the assay with Rattus norvegicus [2] was <10% throughout.

As to `CC(=O)Nc1ccc(C2=NNC(C)(C(=O)Nc3ccc([N+](=O)[O-])c(C(F)(F)F)c3)C2)cc1` (stereo not given), the Activity was found to be 35% in the assay on Rattus norvegicus [1] and 15% in the assay with Rattus norvegicus [2].

`CC1(C(=O)Nc2ccc(C#N)c(C(F)(F)F)c2)CC(CC(F)(F)F)=NN1` (stereo not given): the Activity is recorded as 10% in the assay on Rattus norvegicus [1] and <10% in the assay on Rattus norvegicus [2].

Take `CC1(C(=O)Nc2ccc([N+](=O)[O-])c(C(F)(F)F)c2)CC(c2ccc(NC(=O)C(F)(F)F)cc2)=NN1` (stereo not given): the Activity is recorded as 21% in the assay on Rattus norvegicus [1] and 10% with Rattus norvegicus [2].

On to `CC1(C(=O)Nc2ccc(C#N)c(C(F)(F)F)c2)CC(C(F)(F)C(F)(F)F)=NN1` (stereo not given), for which the values for the Activity in the assay with Rattus norvegicus [1] and in the assay with Rattus norvegicus [2] were 15% and <10%, respectively.

As to `CC1(C(=O)Nc2cc(C(F)(F)F)c(C#N)cc2Cl)CC(C(F)(F)F)=NN1` (stereo not given), the Activity in the assay with Rattus norvegicus [1] is 57%; in the assay with Rattus norvegicus [2], 15%.

For `CC(C)(C)C1=NNC(C)(C(=O)Nc2ccc(C#N)c(C(F)(F)F)c2)C1` (stereo not given), the Activity in the assay with Rattus norvegicus [1] is reported as 36%; in the assay with Rattus norvegicus [2], <10%.

On to `CC1(C(=O)Nc2ccc(C#N)c(C(F)(F)F)c2)CC(c2ccc(F)cc2)=NN1` (stereo not given), for which the Activity in the assay with Rattus norvegicus [1] came to 44%; in the assay with Rattus norvegicus [2], 20%.

For `CC1=NOC(C)(C(=O)Nc2ccc(C#N)c(C(F)(F)F)c2)C1` (stereo not given), the Activity in the assay with Rattus norvegicus [1] and in the assay with Rattus norvegicus [2] was <10% throughout.

As to `CC1(C(=O)Nc2ccc([N+](=O)[O-])c(C(F)(F)F)c2)CC(c2ccc(F)cc2)=NN1` (stereo not given), the Activity with Rattus norvegicus [1] is listed as 18%; with Rattus norvegicus [2], <10%.

For the molecule `CC1=NNC(C)(C(=O)Nc2ccc(C#N)c(C(F)(F)F)c2)C1` (stereo not given), the Activity is on record as 62% in the assay on Rattus norvegicus [1] and 29% in the assay with Rattus norvegicus [2].

With `CC1(C(=O)Nc2cc(C(F)(F)F)c(C#N)cc2I)CC(C(F)(F)F)=NN1` (stereo not given), the values for the Activity with Rattus norvegicus [1] and with Rattus norvegicus [2] were 86% and 47%, respectively.

In the case of `CC(=O)Nc1ccc(C2=NNC(C)(C(=O)Nc3ccc(C#N)c(C(F)(F)F)c3)C2)cc1` (stereo not given), the Activity in the assay with Rattus norvegicus [1] turned out to be 57%; in the assay on Rattus norvegicus [2], 16%.

For `CC1=NNC(C(=O)Nc2ccc(C#N)c(C(F)(F)F)c2)(C(F)(F)F)C1` (stereo not given), the values for the Activity with Rattus norvegicus [1] and in the assay with Rattus norvegicus [2] were 64% and 46%, respectively.

For the molecule `N#Cc1ccc(NC(=O)C2(C(F)(F)F)CC(C(F)(F)F)=NN2)cc1C(F)(F)F` (stereo not given), the results for the Activity in the assay on Rattus norvegicus [1] and in the assay with Rattus norvegicus [2] were 37% and 13%, respectively.
